From ChEMBL document CHEMBL1126705, “16 beta-([18F]fluoro)estrogens: systematic investigation of a new series of fluorine-18-labeled estrogens as potential imaging agents for estrogen-receptor-positive breast tumors” (J Med Chem, 1993)

Experiments:
[1] = tested on: Rattus norvegicus; assay: Tested in vivo for the biodistribution in rat uterus after 3 hours following an intravenous dose of 15 microCi of drug in 10%ethanol saline; assay type: ADME, organism-based
Outline: (§1)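 Immature (25-day-old) female Sprague-Dawley rats, ether-anesthetized, given the fluorine-18-labeled estrogen by femoral vein injection in 10% ethanol saline. […] Other groups were killed by decapitation at 1 or 3 h. Blood and organs were weighed and gamma-counted. Data are % injected dose/g, mean ± SD, typically n = 5 per group.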

[2] = tested on: Rattus norvegicus; assay: Tested in vivo for the biodistribution in rat muscle at 1 hour after intravenous dose of 15 microCi of drug in 10%ethanol saline; assay type: ADME, organism-based, Muscle tissue; outline: as §1
[3] = tested on: Rattus norvegicus; assay: Tested in vivo for the biodistribution in rat bone at 1 hour after intravenous dose of 15 microCi of the drug and 15 ug of estradiol; assay type: ADME, organism-based, Bone element
[4] = tested on: Rattus norvegicus; assay: Tested in vivo for the biodistribution in blood of female rat at 1 hour after intravenous dose of 15 microCi of drug in 10%ethanol saline; assay type: ADME, organism-based
Outline: (§2)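 Ether-anesthetized 25-day-old female Sprague-Dawley rats (~40–53 g) got the [18F] tracer in 10% ethanol saline via femoral vein. Rats were decapitated at 1 or 3 h, and blood and organs were weighed and gamma-counted. Values are % injected dose/g as mean ± SD, n = 5 per time point.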

[5] = tested on: Rattus norvegicus; assay: Tested in vivo for the biodistribution in rat kidney after 3 hours following an intravenous dose of 15 microCi of drug in 10%ethanol saline; assay type: ADME, organism-based; outline: as §2
[6] = tested on: Rattus norvegicus; assay: Tested in vivo for the biodistribution in rat ovaries at 1 hour after intravenous dose of 15 microCi of the drug and 15 ug of estradiol; assay type: ADME, organism-based, Female gonad; outline: as §1
[7] = molecular target: T1, Alpha-fetoprotein (Rattus norvegicus) (UniProt P02773); assay: Relative binding affinity for Alphafetoprotein
T1 sequence (whole entry): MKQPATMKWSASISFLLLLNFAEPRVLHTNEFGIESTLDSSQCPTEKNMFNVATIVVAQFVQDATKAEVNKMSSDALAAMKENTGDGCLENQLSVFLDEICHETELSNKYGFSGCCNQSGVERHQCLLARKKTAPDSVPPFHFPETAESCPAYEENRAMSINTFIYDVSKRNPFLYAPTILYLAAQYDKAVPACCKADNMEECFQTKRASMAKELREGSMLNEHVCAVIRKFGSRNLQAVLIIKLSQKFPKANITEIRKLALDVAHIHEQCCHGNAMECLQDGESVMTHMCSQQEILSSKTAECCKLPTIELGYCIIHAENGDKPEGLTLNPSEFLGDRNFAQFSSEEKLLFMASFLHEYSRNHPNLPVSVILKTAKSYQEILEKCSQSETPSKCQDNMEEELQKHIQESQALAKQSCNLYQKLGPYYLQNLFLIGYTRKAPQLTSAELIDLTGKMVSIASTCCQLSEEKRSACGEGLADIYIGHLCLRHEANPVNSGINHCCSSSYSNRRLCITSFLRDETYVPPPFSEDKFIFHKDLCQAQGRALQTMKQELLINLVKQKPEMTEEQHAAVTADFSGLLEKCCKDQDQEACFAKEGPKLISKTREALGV

[8] = tested on: Rattus norvegicus; assay: Tested in vivo for the biodistribution in rat ovaries at 1 hour after intravenous dose of 15 microCi of drug in 10%ethanol saline; assay type: ADME, organism-based, Female gonad; outline: as §1
[9] = Partition coefficient (logP); assay type: physicochemical; conditions: octanol/water
Outline: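 Octanol/water log P estimated from log k'w measured by reversed-phase HPLC (Minick method) on a C8 silica column.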

[10] = tested on: Rattus norvegicus; assay: Tested in vivo for the biodistribution in rat kidney at 1 hour after intravenous dose of 15 microCi of the drug and 15 u g of estradiol; assay type: ADME, organism-based
[11] = tested on: Rattus norvegicus; assay: Tested in vivo for the biodistribution in rat uterus/blood at 1 hour after intravenous dose of 15 microCi of the drug and 15 micro g of estradiol; assay type: ADME, organism-based
Outline: (§3)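 Female Sprague-Dawley rats, 25 days old (~40–53 g), ether-anesthetized, given the 18F-labeled estrogen iv via femoral vein in 10% ethanol saline. […] Others were sacrificed by decapitation at 1 or 3 h. Blood and organs were excised, weighed and gamma counted as % injected dose/g, mean ± SD, typically n = 5 (4–6).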

[12] = tested on: Rattus norvegicus; assay: Tested in vivo for the biodistribution in rat thymus after 3 hours following an intravenous dose of 15 microCi of drug in 10%ethanol saline; assay type: ADME, organism-based; outline: as §1
[13] = tested on: Rattus norvegicus; assay: Tested in vivo for the biodistribution in rat liver after 3 hours following an intravenous dose of 15 microCi of drug in 10%ethanol saline; assay type: ADME, organism-based; outline: as §1
[14] = tested on: Rattus norvegicus; assay: Tested in vivo for the biodistribution in rat bone at 1 hour after intravenous dose of 15 microCi of drug in 10%ethanol saline; assay type: ADME, organism-based, Bone element; outline: as §2
[15] = tested on: Rattus norvegicus; assay: Tested in vivo for the biodistribution in rat bone after 3 hours following an intravenous dose of 15 microCi of drug in 10%ethanol saline; assay type: ADME, organism-based, Bone element; outline: as §2
[16] = tested on: Rattus norvegicus; assay: Tested in vivo for the biodistribution in rat muscle at 1 hour after intravenous dose of 15 microCi of the drug and 15 ug of estradiol; assay type: ADME, organism-based, Muscle tissue; outline: as §1
[17] = molecular target: T2, Sex hormone-binding globulin (Homo sapiens) (UniProt P04278); assay: Relative binding affinity against sex steroid binding protein (SBP)
T2 sequence (whole entry): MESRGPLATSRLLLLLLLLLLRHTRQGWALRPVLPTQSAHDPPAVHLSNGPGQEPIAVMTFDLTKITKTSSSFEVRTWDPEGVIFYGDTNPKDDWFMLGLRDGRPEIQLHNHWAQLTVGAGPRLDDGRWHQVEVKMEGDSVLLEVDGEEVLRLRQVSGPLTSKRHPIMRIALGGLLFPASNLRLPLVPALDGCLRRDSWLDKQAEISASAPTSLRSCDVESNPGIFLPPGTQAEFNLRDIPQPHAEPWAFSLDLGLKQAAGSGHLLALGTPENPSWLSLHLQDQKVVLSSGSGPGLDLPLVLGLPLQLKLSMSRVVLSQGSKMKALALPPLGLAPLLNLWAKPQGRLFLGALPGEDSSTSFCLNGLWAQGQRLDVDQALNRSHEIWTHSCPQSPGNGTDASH

[18] = tested on: Rattus norvegicus; assay: Tested in vivo for the biodistribution in rat uterus/blood at 1 hour after intravenous dose of 15 microCi of drug in 10%ethanol saline; assay type: ADME, organism-based; outline: as §3
[19] = tested on: Rattus norvegicus; assay: Tested in vivo for the biodistribution in rat muscle after 3 hours following an intravenous dose of 15 microCi of drug in 10%ethanol saline; assay type: ADME, organism-based, Muscle tissue; outline: as §1
[20] = tested on: Rattus norvegicus; assay: Tested in vivo for the biodistribution in rat kidney at 1 hour after intravenous dose of 15 microCi of drug in 10%ethanol saline; assay type: ADME, organism-based; outline: as §2
[21] = tested on: Rattus norvegicus; assay: Tested in vivo for the biodistribution in rat fat after 3 hours following an intravenous dose of 15 microCi of drug in 10%ethanol saline; assay type: ADME, organism-based, Adipose tissue; outline: as §2
[22] = tested on: Rattus norvegicus; assay: Tested in vivo for the biodistribution in rat uterus at 1 hour after intravenous dose of 15 microCi of drug in 10%ethanol saline; assay type: ADME, organism-based; outline: as §3
[23] = tested on: Rattus norvegicus; assay: Tested in vivo for the biodistribution in rat ovaries after 3 hours following an intravenous dose of 120 microCi of drug in 10%ethanol saline; assay type: ADME, organism-based, Female gonad; outline: as §1
[24] = tested on: Rattus norvegicus; assay: Tested in vivo for the biodistribution in rat uterus/blood after 3 hours following an intravenous dose of 15 microCi of drug in 10%ethanol saline; assay type: ADME, organism-based; outline: as §3
[25] = tested on: Rattus norvegicus; assay: Tested in vivo for the biodistribution in blood of female rat at 1 hour after intravenous dose of 15 microCi of the drug and 15 u g of estradiol; assay type: ADME, organism-based
[26] = tested on: Rattus norvegicus; assay: Tested in vivo for the biodistribution in rat uterus/muscle after 3 hours following an intravenous dose of 15 microCi of drug in 10%ethanol saline; assay type: ADME, organism-based, Muscle tissue; outline: as §3
[27] = tested on: Rattus norvegicus; assay: Tested in vivo for the biodistribution in rat uterus/muscle at 1 hour after intravenous dose of 15 microCi of drug in 10%ethanol saline; assay type: ADME, organism-based, Muscle tissue; outline: as §3
[28] = tested on: Rattus norvegicus; assay: Tested in vivo for the biodistribution in rat thymus at 1 hour after intravenous dose of 15 microCi of drug in 10%ethanol saline; assay type: ADME, organism-based; outline: as §1
[29] = tested on: Rattus norvegicus; assay: Tested in vivo for the biodistribution in rat uterus/muscle at 1 hour after intravenous dose of 15 microCi of the drug and 15 ug of estradiol; assay type: ADME, organism-based, Muscle tissue; outline: as §3
[30] = tested on: Rattus norvegicus; assay: Tested in vivo for the biodistribution in rat liver at 1 hour after intravenous dose of 15 microCi of drug in 10%ethanol saline; assay type: ADME, organism-based; outline: as §1
[31] = tested on: Rattus norvegicus; assay: Tested in vivo for the biodistribution in rat fat at 1 hour after intravenous dose of 15 microCi of drug in 10%ethanol saline; assay type: ADME, organism-based, Adipose tissue; outline: as §2
[32] = tested on: Rattus norvegicus; assay: Tested in vivo for the biodistribution in rat liver at 1 hour after intravenous dose of 15 microCi of the drug and 15 u g of estradiol; assay type: ADME, organism-based; outline: as §1
[33] = tested on: Rattus norvegicus; assay: Tested in vivo for the biodistribution in rat thymus at 1 hour after intravenous dose of 15 microCi of the drug and 15 micro g of estradiol; assay type: ADME, organism-based; outline: as §1
[34] = tested on: Rattus norvegicus; assay: Tested in vivo for the biodistribution in rat fat at 1 hour after intravenous dose of 15 microCi of the drug and 15 ug of estradiol; assay type: ADME, organism-based, Adipose tissue
[35] = molecular target: T3, Estrogen receptor (Rattus norvegicus) (UniProt P06211+Q62986)
[36] = tested on: Rattus norvegicus; assay: Tested in vivo for the biodistribution in blood of female rat after 3 hours following an intravenous dose of 15 microCi of drug in 10%ethanol saline; assay type: ADME, organism-based; outline: as §2
[37] = molecular target: T3, Estrogen receptor (Rattus norvegicus); remark: listed apart in the source
[38] = tested on: Rattus norvegicus; assay: Tested in vivo for the biodistribution in rat uterus at 1 hour after intravenous dose of 15 microCi of the drug and 15 micro g of estradiol; assay type: ADME, organism-based; outline: as §3

`CC[C@H]1C[C@]2(C)[C@@H](O)[C@@H](F)C[C@H]2[C@@H]2CCc3cc(O)ccc3[C@@H]12` showed an Injected [1] of 6.89%, an Injected [2] of 0.513% and an Injected [3] of 1.057%. It also gave an Injected [4] of 0.108%, an Injected [5] of 1.413% and an Injected [6] of 1.063%. The relative binding affinity (RBA) [7] was 0.079, the Injected [8] was 2.991% and the logP [9] was 3.72. It also gave an Injected [10] of 1.716%, an Injected [11] of 6.3% and an Injected [12] of 0.453%. For the same compound, the Injected [13] was 1.822%, the Injected [14] was 0.889% and the Injected [15] was 1.077%. For the same compound, the Injected [16] was 0.189%, the relative binding affinity (RBA) [17] was 0.55 and the Injected [18] was 52.37%. It also gave an Injected [19] of 0.307%, an Injected [20] of 2.534% and an Injected [21] of 1.294%. It also gave an Injected [22] of 5.57%, an Injected [23] of 2.742% and an Injected [24] of 82.19%. It also gave an Injected [25] of 0.202%, an Injected [26] of 22.88% and an Injected [27] of 10.81%. It also gave an Injected [28] of 0.779%, an Injected [29] of 7.11% and an Injected [30] of 2.331%. It also gave an Injected [31] of 1.692%, an Injected [32] of 3.615% and an Injected [33] of 0.186%. For the same compound, the Injected [34] was 1.054%, the NSB [35] was 1.6 and the Injected [36] was 0.084%. For the same compound, the BSI [37] was 158 and the Injected [38] was 1.214%.
